From the RNAGym collection of RNA variant scans (doi:10.1002/anie.201605470)

B1: Osa-1-4 twister ribozyme (parent)
chain: CCGCCUAACACUGCCAAUGCCGGUCCCAAGCCCGGAUAAAAGUGGAGGGGGCGG

Variants of: B1
Assay: self-cleavage, relative activity (ratio to wild type); higher = more cleavage; co-transcriptional
How it was run: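 A DNA template encoding a 54-nucleotide twister ribozyme from Oryza sativa was made so that each of the 48 positions downstream of the cleavage site carried 97 % wild-type base and 1 % of each other base. Transcription in vitro ran for 2 h at 37 °C, during which the ribozyme could cleave itself. Reverse transcription used a template-switching oligonucleotide, and the products were PCR-amplified and deep-sequenced. Each read was scored as cleaved or uncleaved by whether upstream sequence was present, and relative activity is the fraction cleaved normalised to wild type.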

For CCGCCUGACACUGCGAAUGCCGGUCCCAAGCCCGGAUAAAAGUGGAGGGGGCGG, which self-cleavage is on record?
Its self-cleavage is 0.27.

Which self-cleavage does the source give for CCGCCUGACACUGCUAAUGCCGGUCCCAAGCCCGGAUAAAAGUGGAGGGGGCGG here?
Its self-cleavage is 0.09.

Which self-cleavage does the source give for CCGCCUGACACUGCAAAUGCCGGUCCCAAGCCCGGAUAAAAGUGGAGGGGGCGG here?
The self-cleavage was 0.12.

For CCGCCUCACACUGCCAAUGCCGGUCCCAAGCCCGGAUAAAAAUGGAGGGGGCGG, which self-cleavage is on record?
Its self-cleavage is 0.04.

For CCGCCUCACACUGCCAAUGCCGGUCCCAAGCCCGGAUAAAACUGGAGGGGGCGG, which self-cleavage is on record?
Its self-cleavage is 0.03.

For CCGCCUCACACUGCCAAUGCCGGUCCCAAGCCCGGAUAAAAUUGGAGGGGGCGG, which self-cleavage is on record?
Its self-cleavage is 0.02.

Which self-cleavage does the source give for CCGCCUCACACUGCCAAGGCCGGUCCCAAGCCCGGAUAAAAGUGGAGGGGGCGG here?
Its self-cleavage is 0.08.

Which self-cleavage does the source give for CCGCCUCACACUGCCAACGCCGGUCCCAAGCCCGGAUAAAAGUGGAGGGGGCGG here?
The self-cleavage was 0.06.

With CCGCCUCACACUGCCAAAGCCGGUCCCAAGCCCGGAUAAAAGUGGAGGGGGCGG as the variant, how does the self-cleavage read?
Its self-cleavage is 0.04.

With CCGCCUCACACUGCCAAUGCCGUUCCCAAGCCCGGAUAAAAGUGGAGGGGGCGG as the variant, how does the self-cleavage read?
The self-cleavage was 0.02.

For CCGCCUCACACUGCCAAUGCCGAUCCCAAGCCCGGAUAAAAGUGGAGGGGGCGG, which self-cleavage is on record?
The self-cleavage was 0.05.

For CCGCCUCACACUGCCAAUGCCGCUCCCAAGCCCGGAUAAAAGUGGAGGGGGCGG, which self-cleavage is on record?
The self-cleavage was 0.01.

For CCGCCUCACACCGCCAAUGCCGGUCCCAAGCCCGGAUAAAAGUGGAGGGGGCGG, which self-cleavage is on record?
Its self-cleavage is 0.04.

With CCGCCUCACACGGCCAAUGCCGGUCCCAAGCCCGGAUAAAAGUGGAGGGGGCGG as the variant, how does the self-cleavage read?
Its self-cleavage is 0.09.

With CCGCCUCACACAGCCAAUGCCGGUCCCAAGCCCGGAUAAAAGUGGAGGGGGCGG as the variant, how does the self-cleavage read?
The self-cleavage was 0.05.

With CCGCCUCACACUGCCAAUGCCGGUCCCAAGCCCGGAUAAAAGUGGAGGGGGCGA as the variant, how does the self-cleavage read?
The self-cleavage was 0.05.

With CCGCCUCACACUGCCAAUGCCGGUCCCAAGCCCGGAUAAAAGUGGAGGGGGCGU as the variant, how does the self-cleavage read?
Its self-cleavage is 0.06.

For CCGCCUCACACUGCCAAUGCCGGUCCCAAGCCCGGAUAAAAGUGGAGGGGGCGC, which self-cleavage is on record?
The self-cleavage was 0.05.

Which self-cleavage does the source give for CCGCCUGACACUGCCAAUGCCGGUCCGAAGCCCGGAUAAAAGUGGAGGGGGCGG here?
The self-cleavage was 0.07.

With CCGCCUGACACUGCCAAUGCCGGUCCUAAGCCCGGAUAAAAGUGGAGGGGGCGG as the variant, how does the self-cleavage read?
Its self-cleavage is 0.1.

With CCGCCUGACACUGCCAAUGCCGGUCCAAAGCCCGGAUAAAAGUGGAGGGGGCGG as the variant, how does the self-cleavage read?
The self-cleavage was 0.07.

For CCGCCUCACACUGCCAAUGCCGGUCCCAAGCCCGGAUAAAAGUGGAGGGGUCGG, which self-cleavage is on record?
Its self-cleavage is 0.03.

Which self-cleavage does the source give for CCGCCUCACACUGCCAAUGCCGGUCCCAAGCCCGGAUAAAAGUGGAGGGGCCGG here?
Its self-cleavage is 0.02.

For CCGCCUCACACUGCCAAUGCCGGUCCCAAGCCCGGAUAAAAGUGGAGGGGACGG, which self-cleavage is on record?
The self-cleavage was 0.04.

For CCGCCUGACACUGCCAAUGCCGGUACCAAGCCCGGAUAAAAGUGGAGGGGGCGG, which self-cleavage is on record?
Its self-cleavage is 0.05.

For CCGCCUGACACUGCCAAUGCCGGUGCCAAGCCCGGAUAAAAGUGGAGGGGGCGG, which self-cleavage is on record?
Its self-cleavage is 0.06.

With CCGCCUGACACUGCCAAUGCCGGUUCCAAGCCCGGAUAAAAGUGGAGGGGGCGG as the variant, how does the self-cleavage read?
The self-cleavage was 0.17.

For CCGCCUCACACUGCCAAUGCCGGUCCCAAGCCCGGAUAAAAGUGGAGUGGGCGG, which self-cleavage is on record?
The self-cleavage was 0.01.

For CCGCCUCACACUGCCAAUGCCGGUCCCAAGCCCGGAUAAAAGUGGAGCGGGCGG, which self-cleavage is on record?
The self-cleavage was 0.02.

With CCGCCUCACACUGCCAAUGCCGGUCCCAAGCCCGGAUAAAAGUGGAGAGGGCGG as the variant, how does the self-cleavage read?
Its self-cleavage is 0.02.

For CCGCCUGACACUGCCAAUGCCGGUCGCAAGCCCGGAUAAAAGUGGAGGGGGCGG, which self-cleavage is on record?
Its self-cleavage is 0.19.

Which self-cleavage does the source give for CCGCCUGACACUGCCAAUGCCGGUCUCAAGCCCGGAUAAAAGUGGAGGGGGCGG here?
The self-cleavage was 0.13.

With CCGCCUGACACUGCCAAUGCCGGUCACAAGCCCGGAUAAAAGUGGAGGGGGCGG as the variant, how does the self-cleavage read?
The self-cleavage was 0.04.

For CCGCCUCACACUGCCAAUGCCGGUCCCAAACCCGGAUAAAAGUGGAGGGGGCGG, which self-cleavage is on record?
The self-cleavage was 0.01.

For CCGCCUCACACUGCCAAUGCCGGUCCCAACCCCGGAUAAAAGUGGAGGGGGCGG, which self-cleavage is on record?
Its self-cleavage is 0.01.

For CCGCCUCACACUGCCAAUGCCGGUCCCAAUCCCGGAUAAAAGUGGAGGGGGCGG, which self-cleavage is on record?
The self-cleavage was 0.01.

For CCGCCUGACACUGUCAAUGCCGGUCCCAAGCCCGGAUAAAAGUGGAGGGGGCGG, which self-cleavage is on record?
The self-cleavage was 0.1.

With CCGCCUGACACUGGCAAUGCCGGUCCCAAGCCCGGAUAAAAGUGGAGGGGGCGG as the variant, how does the self-cleavage read?
The self-cleavage was 0.32.

With CCGCCUGACACUGACAAUGCCGGUCCCAAGCCCGGAUAAAAGUGGAGGGGGCGG as the variant, how does the self-cleavage read?
The self-cleavage was 0.04.

For CCGCCUGACACUGCCAAUGCGGGUCCCAAGCCCGGAUAAAAGUGGAGGGGGCGG, which self-cleavage is on record?
The self-cleavage was 0.03.

For CCGCCUGACACUGCCAAUGCUGGUCCCAAGCCCGGAUAAAAGUGGAGGGGGCGG, which self-cleavage is on record?
The self-cleavage was 0.23.

Which self-cleavage does the source give for CCGCCUGACACUGCCAAUGCAGGUCCCAAGCCCGGAUAAAAGUGGAGGGGGCGG here?
The self-cleavage was 0.1.

For CCGCCUGACACUGCCAAUGCCGGUCCCAAGACCGGAUAAAAGUGGAGGGGGCGG, which self-cleavage is on record?
Its self-cleavage is 0.03.

Which self-cleavage does the source give for CCGCCUGACACUGCCAAUGCCGGUCCCAAGGCCGGAUAAAAGUGGAGGGGGCGG here?
Its self-cleavage is 0.14.

Which self-cleavage does the source give for CCGCCUGACACUGCCAAUGCCGGUCCCAAGUCCGGAUAAAAGUGGAGGGGGCGG here?
Its self-cleavage is 0.09.

For CCGCCUCACACUGCCAAUGCCGGUCCCAAGCCCGGAUAAAAGUGGAGGGGGCAG, which self-cleavage is on record?
Its self-cleavage is 0.06.

For CCGCCUCACACUGCCAAUGCCGGUCCCAAGCCCGGAUAAAAGUGGAGGGGGCCG, which self-cleavage is on record?
Its self-cleavage is 0.01.

With CCGCCUCACACUGCCAAUGCCGGUCCCAAGCCCGGAUAAAAGUGGAGGGGGCUG as the variant, how does the self-cleavage read?
The self-cleavage was 0.03.
